Compound activity from PubChem.
Hits are enriched below; roughly 1.8% of the tested compounds scored in any of these assays.
SENP1 inh – human SENP1 catalytic domain inhibitors, primary screen, biochemical, FRET, uHTS. Sentrin-specific protease 1 (Homo sapiens), Q9P0U3. actives 0.21% (n = 360,000). inhibition, % at 10 µM. recombinant SENP1 catalytic domain, CyPet-SUMO1-YPet FRET cleavage;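 active = inhibition at least 30% at 10 µM, raw YFP signal under a set limit, fluorescence ratio 0.5 to 1.5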;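 note: 0% = enzyme with DMSO and 100% = no enzyme wells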
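Test system: recombinant human SENP1 catalytic domain, His6-tagged / Medium: pH 8 Tris buffer with EDTA, NaCl, BME, BSA, NP40, catalase / Also added: SUMO1 FRET substrate flanked by Cypet and Ypet, 25 nM / Times: 50 min reaction at room temperature / Signal: FRET, CFP and YFP emission / Control set: no-enzyme low control and enzyme-plus-DMSO high control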
HNF4A DNA FP – change in binding of human HNF4A to DNA, primary screen, biochemical, fluorescence polarization, FITC-DNA. Hepatocyte nuclear factor 4-alpha (Homo sapiens), P41235. 1 h. activity change, % at 10 µM. actives 0.3% (n = 360,000); in the data active = activity change above about 30%, passing the limit was not always enough
Target sequence (P41235 whole entry, looked up): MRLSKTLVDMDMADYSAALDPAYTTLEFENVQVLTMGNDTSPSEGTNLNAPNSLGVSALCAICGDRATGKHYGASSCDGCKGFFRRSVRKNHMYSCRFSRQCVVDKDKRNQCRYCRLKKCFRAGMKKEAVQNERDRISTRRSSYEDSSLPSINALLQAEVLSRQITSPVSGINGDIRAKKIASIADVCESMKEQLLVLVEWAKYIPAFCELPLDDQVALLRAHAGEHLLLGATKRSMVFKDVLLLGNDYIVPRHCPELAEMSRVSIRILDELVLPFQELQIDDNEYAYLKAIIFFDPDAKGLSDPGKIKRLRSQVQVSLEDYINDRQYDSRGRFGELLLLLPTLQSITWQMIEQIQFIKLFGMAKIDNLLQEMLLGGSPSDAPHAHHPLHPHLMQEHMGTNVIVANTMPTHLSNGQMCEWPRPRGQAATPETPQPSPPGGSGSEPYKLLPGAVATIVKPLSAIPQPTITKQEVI
SUMO HTRF inh – inhibitors of in vitro SUMOylation cascade, primary screen, biochemical, HTRF, uHTS. SUMO-conjugating enzyme UBC9 (Homo sapiens), P63279. HTRF SUMOylation assay, SAE1/SAE2 + UBC9. inhibition, % at 35 µM. actives 0.36% (n = 290,000). AID 2006, 2009; in the data active = inhibition above about 50%, passing the limit was not always enough
TPT1 inh – Candida albicans TPT1 enzyme inhibitors, primary screen, biochemical, fluorescence polarization | recombinant caTPT1, FP RNA substrate dephosphorylation | inhibition, % at 5 µM | actives 0.81% (n = 300,000);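 active = inhibition above the mean of all tested compounds plus 3 SD, set per screening campaign, cut at about 24% in these data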;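 note: plate controls were DMSO alone for no effect and ferristatin control at 100 nM for full effect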
Rpn11 inh – Rpn11 (PSMD14) deubiquitinase inhibitors, primary screen, biochemical, fluorescence polarization, uHTS | calls only at 20 µM | human 26S proteasome, Ub4-pepOG fluorescence polarization; 20S core pre-blocked with epoxomicin | actives 0.59% (n = 360,000);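 active = inhibition at 20 µM, scaled to each plate's controls, above about 33%, limit read from the data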
CSN deneddyl inh – inhibitors of CSN-mediated cullin deneddylation, primary screen, biochemical, fluorescence polarization, uHTS | Purified CSN, SCF-Nedd8-OG deneddylation | inhibition, % at 12.5 µM | actives 0.38% (n = 360,000) | AID 651999, 2013;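 active = pattern-corrected inhibition above about 35%, with an unprinted fluorescence ratio check between 0.5 and 1.5, limit read from the data, passing the limit was not always enough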;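 note: 0% = enzyme with substrate and 100% = substrate without enzyme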
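test system = HEK293T-derived human Csn5 enzyme | amount = 0.24 nM Csn5 enzyme, final concentration | medium = Tris/NaCl/DTT buffer, pH 7.5 | schedule = 90 min reaction at room temperature | signal = FP | evaluation = inhibition of Csn5 cleavage, % | compound dosing = single dose of 12.5 µM compound with 0.25% DMSO | probe or stimulus = 10 nM SCFSkp2-Nedd8OG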
caTPT1 confirm – Candida albicans TPT1 inhibitors, confirmation, biochemical, fluorescence polarization, triplicate; shares compounds with TPT1 inh; recombinant caTPT1, RNase T1 coupled; inhibition, % at 5 µM; actives 74% (n = 2,400);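 active = inhibition above the primary screen limit, the mean inhibition of all tested compounds plus 3 SD, cut at about 25% in these data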
RNase T1 inh – RNase T1 inhibitors, counter-screen for TPT1 inhibitor project, biochemical, fluorescence polarization. shares compounds with TPT1 inh. RNase T1 cleavage, 1536-well. inhibition, % at 5 µM. actives 83% (n = 2,400);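 active = inhibition above the solvent-only control well mean plus 3 SD, limit set per screening run, cut at about 23% in these data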;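 note: plate controls were DMSO wells with enzyme for no effect and wells without RNase T1 for full effect; inhibitors block cleavage so intact labeled substrate keeps polarization high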
Target sequence (P00651 whole entry, looked up): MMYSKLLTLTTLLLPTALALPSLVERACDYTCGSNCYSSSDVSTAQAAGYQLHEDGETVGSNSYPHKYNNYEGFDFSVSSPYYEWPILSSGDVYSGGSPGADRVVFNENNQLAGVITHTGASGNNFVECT
Starred values were filed as active, the others as inactive; i = inactive; nt = not tested or not shown.

SMILES	SENP1 inh	HNF4A DNA FP	SUMO HTRF inh	TPT1 inh	Rpn11 inh	CSN deneddyl inh	caTPT1 confirm	RNase T1 inh
COc1cc(/C=C/C(=O)C2C(=O)C=C(C)OC2=O)cc(OC)c1O (stereo not given)	29.1	-4.5	3.0	36.9*	i	-0.3	17.9	28.0*
O=C(NCc1ccccc1)c1cc(S(=O)(=O)N2CCOCC2)ccc1F	22.8	17.2	13.5	48.2*	i	9.4	39.8*	51.6*
NNC(=O)c1oc2nc(-c3cccs3)cc(-c3ccco3)c2c1N	-22.7	16.3	65.3	49.5*	i	-45.0	46.7*	56.9*
N#C/C(=C(/O)c1ccc([N+](=O)[O-])o1)c1nc2ccccc2[nH]1	-35.7	-5.3	-0.1	-5.7	i	3.6	nt	nt
CCOC(=O)c1c(C)[nH]c(C(=O)N/N=C/c2cccc(OC)c2)c1C	1.0	-2.2	-4.4	-2.7	i	-2.2	nt	nt
O=C1c2ccccc2-c2cccc(NS(=O)(=O)c3ccc(C(F)(F)F)cc3)c21	7.8	18.2	1.5	42.3*	nt	34.8	47.1*	54.8*
CCOC(=O)C(NCc1ccccn1)(NC(=O)c1cccnc1)C(F)(F)F (stereo not given)	-8.3	-1.2	15.8	-3.0	i	-3.9	nt	nt
Nc1ccccc1SCC(=O)Nc1ccc2c(c1)OCO2	-7.8	3.1	6.2	-0.8	i	-0.9	nt	nt
CCCN(CCC)C1=N/C(=C\c2ccco2)C(=O)N1c1ccccc1	-42.5	1.9	13.4	26.3*	i	15.4	15.4	21.8*
O=C(O)c1ccc2c(=O)n3cc(C(=O)c4ccccc4O)cc(Cl)c3nc2c1	-35.5	-8.2	24.4	1.0	i	6.6	nt	nt
NC(=S)n1[nH]c(-c2ccc([N+](=O)[O-])cc2)c(N=Nc2ccccc2[N+](=O)[O-])c1=O	5.4	-28.5	27.8	nt	i	-6.2	nt	nt
CC(C)Oc1ccc(C2C(C#N)=C(N)Oc3c2oc(CO)cc3=O)cc1 (stereo not given)	-2.6	2.1	16.8	36.4*	i	0.6	4.8	6.0
Cc1csc(NC(=O)c2sc3nc(-c4cccs4)ccc3c2N)n1	nt	nt	12.3	26.7*	nt	nt	25.8*	40.9*
CCOC(=O)N1CCC(N(CCN(C)C)C(=S)Nc2cc(C)ccc2C)CC1	-1.7	-1.6	-9.0	0.1	i	1.9	nt	nt
O=S(=O)(Nc1nc2ccccc2s1)c1cc(F)ccc1F	-0.9	2.8	20.2	-0.4	i	2.3	nt	nt
CCN(CC)c1ccc(/C=C2\SC(=O)N(C(C)C)C2=O)o1	-24.9	80.9	7.2	177.7*	nt	-0.2	171.6*	157.0*
Clc1ccc(OCCn2ccnc2)cc1Cl	2.6	-0.2	-9.9	59.7*	i	2.9	5.9	7.7
CC1=NN(c2cccc(Cl)c2)C(=O)C1	2.6	4.3	11.5	-2.0	i	1.7	nt	nt
COc1ccc(-n2c(NC(=O)c3ccco3)c(C#N)c3nc4ccccc4nc32)cc1	-22.0	32.5	86.4	35.7*	i	38.2*	44.8*	55.5*
COc1ccc(NS(=O)(=O)c2cc([N+](=O)[O-])ccc2N/N=C\c2c(C)[nH]c3ccccc23)cc1	12.0	64.5*	11.4	71.6*	nt	25.1	74.5*	85.7*
O=S(=O)(Nc1cc(Cl)ccc1N1CCCCC1)c1cccs1	9.0	12.6	-17.3	48.3*	i	7.6	27.7*	35.1*
O=C1S/C(=C/c2ccc(N3CCOCC3)o2)C(=O)N1Cc1c(F)cccc1Cl	-26.9	148.9	0.5	139.0*	nt	-72.0	177.1*	161.8*
O=C1CCCCC1C(O)c1ccc(Cl)cc1 (stereo not given)	nt	nt	13.9	81.6*	nt	nt	1.2	3.2
CC1CCN(C(=O)C2CCN(S(=O)(=O)c3cccc4nonc34)CC2)CC1	2.1	-4.4	2.0	41.6*	i	4.4	1.6	7.3
Cc1ccc(C(=O)NCc2nc3ccccc3[nH]2)o1	-5.3	-1.7	13.6	1.7	i	-4.6	nt	nt
SMILES	SENP1 inh	HNF4A DNA FP	SUMO HTRF inh	TPT1 inh	Rpn11 inh	CSN deneddyl inh	caTPT1 confirm	RNase T1 inh
NS(=O)(=O)c1ccc(-c2ccc(/C=C3\C(=O)Nc4cc(Cl)ccc43)o2)cc1	13.3	4.2	-10.6	nt	i	-0.7	nt	nt
CC1(C)NC(=O)N(CC(O)COc2ccccc2C(=O)N2CCCCC2)C1=O (stereo not given)	3.2	1.1	-1.6	-1.2	i	-2.2	nt	nt
O=C(NCc1cccnc1)Nc1ccc(Br)cc1Cl	0.5	0.1	2.6	-0.6	i	-1.9	nt	nt
Cc1ccc(-c2cc(-c3ccco3)c3c(N)c(C(=O)NN)oc3n2)cc1	-32.5	10.6	55.4*	72.0*	i	-3.6	34.7*	43.0*
CCN(CC)c1ccc(/C=N/N=C(N)N)c(O)c1	-33.5	21.9	0.4	48.6*	nt	7.1	92.5*	103.0*
C=CCNC(=O)/C(C#N)=C\c1cc(Cl)c(O)c(OCC)c1	-44.6	4.5	-17.7	24.8*	i	-0.5	34.1*	41.5*
O=C(N1CCC(n2nc(-c3ccccc3)oc2=O)CC1)C1(c2ccc(Cl)cc2)CC1	0.1	-0.5	-24.7	-1.3	i	-0.2	nt	nt
CN(C)c1ccc(/C=C(\C#N)c2ccccn2)cc1	-25.6	31.0	26.3	85.6*	nt	12.0	82.8*	91.8*
CCc1cc(=O)oc2cc(OC(C)C(=O)NCC3CCC(C(=O)O)CC3)c(Cl)cc12 (stereo not given)	2.7	-1.9	6.5	-2.3	i	-4.0	nt	nt
COc1ccc(OC)c(CNS(=O)(=O)c2cc(-c3cc(C)no3)ccc2OC)c1	0.0	0.5	3.2	-0.6	i	-2.8	nt	nt
O=C1/C(=C\c2ccc(-c3ccccc3Cl)o2)SC(=S)N1CC1CCCO1 (stereo not given)	-20.7	-9.0	-18.8	26.7*	i	7.3	48.2*	61.0*
O=S(=O)(Nc1nc2ccccc2nc1Nc1ccc2c(c1)OCCO2)c1cccs1	-28.6	47.8*	30.4	78.4*	nt	50.8*	89.6*	96.4*
O=C1/C(=C/c2cccnc2)CCC/C1=C\c1cccnc1	nt	nt	-1.3	0.9	nt	nt	nt	nt
